# ChEMBL document CHEMBL4138069, “Design, synthesis, molecular-docking and antimycobacterial evaluation of some novel 1,2,3-triazolyl xanthenones” (Medchemcomm, 2017)
# Key:
# [1] = test system: Mycobacterium tuberculosis; assay: Antimycobacterial activity against Mycobacterium tuberculosis H37Rv ATCC 27294 assessed as inhibition of bacterial growth incubated for 28 days; format: functional; conditions: H37Rv ATCC 27294, 672 h
# Method in brief: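 Agar dilution in Middlebrook 7H11 with OADC, two-fold dilutions at final 50 to 0.78 μg mL–1. Inoculum from fresh 7H11 slants, adjusted to 1 mg mL–1 wet weight in 0.05% Tween 80 saline, diluted 10–2 to about 10^7 cfu mL–1; 5 μL spotted per tube. Incubated at 37 °C. MIC = lowest concentration giving complete growth inhibition, read at 28 days, in triplicate.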
# Escherichia coli = assay: Antibacterial activity against Escherichia coli MTCC 1652 by agar dilution method; format: functional
# Method in brief: (§1)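 Minimum inhibitory concentration measured by agar dilution against three Gram-positive and three Gram-negative MTCC strains; read out as MIC.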
# [2] = Lipophilicity, log P of the compound; format: physicochemical; conditions: octanol/water
# Method in brief: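 Value is a calculated log P (clog P), computed rather than measured experimentally.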
# Bacillus cereus = assay: Antibacterial activity against Bacillus cereus MTCC 430 by agar dilution method; format: functional; method in brief: as §1
# Staphylococcus aureus = assay: Antibacterial activity against Staphylococcus aureus MTCC 96 by agar dilution method; format: functional; method in brief: as §1
# [3] = Cytotoxicity in HEK cells assessed as inhibition of cell growth at 50 ug/ml incubated for 72 hrs by MTT assay; format: cell-based; conditions: human, read-out: GI
# Method in brief: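 HEK cells were exposed to compound at 50 μg mL–1 for 72 h. Viability was taken from cellular conversion of MTT to formazan, using a non-radioactive cell proliferation kit.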
# Bacillus subtilis = assay: Antibacterial activity against Bacillus subtilis MTCC 121 by agar dilution method; format: functional; method in brief: as §1
# Candida albicans = assay: Antifungal activity against Candida albicans MTCC 9062; format: functional
# Method in brief: (§2)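 Antifungal read-out was MIC in μg mL–1, with fluconazole as the reference drug.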
# Aspergillus niger = assay: Antifungal activity against Aspergillus niger MTCC 282; format: functional; method in brief: as §2
# Pseudomonas aeruginosa = assay: Antibacterial activity against Pseudomonas aeruginosa MTCC 741 by agar dilution method; format: functional; method in brief: as §1
# Klebsiella aerogenes = assay: Antibacterial activity against Enterobacter aerogenes MTCC 111 by agar dilution method; format: functional; method in brief: as §1
Compound,MIC [1] [µg/mL],MIC (Escherichia coli) [µg/mL],logP [2],MIC (Bacillus cereus) [µg/mL],MIC (Staphylococcus aureus) [µg/mL],"inhibition at 72 h, 50 ug/ml [3] [%]",MIC (Bacillus subtilis) [µg/mL],MIC (Candida albicans) [µg/mL],MIC (Aspergillus niger) [µg/mL],MIC (Pseudomonas aeruginosa) [µg/mL],MIC (Klebsiella aerogenes) [µg/mL]
O=Cc1cn(-c2ccccc2)nn1,25,–,–,–,–,–,–,–,–,–,–
O=Cc1cn(-c2ccc(Cl)cc2)nn1,6.25,–,–,–,–,–,–,–,–,–,–
O=Cc1cn(-c2ccccc2Cl)nn1,25,–,–,–,–,–,–,–,–,–,–
O=Cc1cn(-c2ccc([N+](=O)[O-])cc2)nn1,> 25,–,–,–,–,–,–,–,–,–,–
COc1ccc(-n2cc(C=O)nn2)cc1,12.5,–,–,–,–,–,–,–,–,–,–
COc1ccccc1-n1cc(C=O)nn1,> 25,–,–,–,–,–,–,–,–,–,–
COc1ccc(-n2cc(C3C4=C(CCCC4=O)Oc4ccc5ccccc5c43)nn2)cc1 (configuration not stated),6.25,3.12,3.73,3.12,3.12,22.2,12.5,3.12,3.12,6.25,6.25
O=C1CCCC2=C1C(c1cn(-c3ccc([N+](=O)[O-])cc3)nn1)c1c(ccc3ccccc13)O2 (configuration not stated),> 25,50,–,> 100,> 100,–,> 100,> 100,> 100,50,> 100
O=C1CCCC2=C1C(c1cn(-c3ccccc3)nn1)c1c(ccc3ccccc13)O2 (configuration not stated),12.5,3.12,3.85,3.12,3.12,–,3.12,3.12,3.12,3.12,3.12
CC1(C)CC(=O)C2=C(C1)Oc1ccc3ccccc3c1C2c1cn(-c2ccc(Cl)cc2)nn1 (configuration not stated),3.12,12.5,5.21,12.5,12.5,18.1,12.5,12.5,12.5,12.5,12.5
CC1(C)CC(=O)C2=C(C1)Oc1ccc3ccccc3c1C2c1cn(-c2ccc([N+](=O)[O-])cc2)nn1 (configuration not stated),> 25,3.12,–,6.25,12.5,–,6.25,3.12,6.25,12.5,3.12
O=Cc1cn(-c2ccc(O)cc2)nn1,> 25,–,–,–,–,–,–,–,–,–,–
CC1(C)CC(=O)C2=C(C1)Oc1ccc3ccccc3c1C2c1cn(-c2ccccc2)nn1 (configuration not stated),12.5,12.5,4.65,12.5,6.25,–,25,25,6.25,25,6.25
COc1ccccc1-n1cc(C2C3=C(CCCC3=O)Oc3ccc4ccccc4c32)nn1 (configuration not stated),25,12.5,3.73,25,6.25,–,12.5,6.25,12.5,6.25,6.25
CC1(C)CC(=O)C2=C(C1)Oc1ccc3ccccc3c1C2c1cn(-c2ccc(O)cc2)nn1 (configuration not stated),> 25,3.12,4.26,12.5,6.25,–,6.25,3.12,12.5,6.25,6.25
O=C1CCCC2=C1C(c1cn(-c3cccc(C(F)(F)F)c3)nn1)c1c(ccc3ccccc13)O2 (configuration not stated),> 25,12.5,4.77,25,6.25,–,12.5,50,50,6.5,12.5
O=C1CCCC2=C1C(c1cn(-c3ccccc3Cl)nn1)c1c(ccc3ccccc13)O2 (configuration not stated),25,12.5,4.41,> 100,> 100,–,> 100,> 100,12.5,50,50
O=C1CCCC2=C1C(c1cn(-c3ccc(O)cc3)nn1)c1c(ccc3ccccc13)O2 (configuration not stated),> 25,> 100,3.46,> 100,> 100,–,> 100,> 100,> 100,> 100,> 100
COc1ccccc1-n1cc(C2C3=C(CC(C)(C)CC3=O)Oc3ccc4ccccc4c32)nn1 (configuration not stated),12.5,25,4.53,50,> 100,–,> 100,25,> 100,> 100,> 100
O=Cc1cn(-c2cccc(C(F)(F)F)c2)nn1,> 25,–,–,–,–,–,–,–,–,–,–
CC1(C)CC(=O)C2=C(C1)Oc1ccc3ccccc3c1C2c1cn(-c2ccccc2Cl)nn1 (configuration not stated),25,3.12,5.21,3.12,3.12,–,6.25,3.12,3.12,6.25,12.5
CC1(C)CC(=O)C2=C(C1)Oc1ccc3ccccc3c1C2c1cn(-c2cccc(C(F)(F)F)c2)nn1 (configuration not stated),> 25,100,5.57,12.5,25,–,50,100,12.5,25,25
O=C1CCCC2=C1C(c1cn(-c3ccc(Cl)cc3)nn1)c1c(ccc3ccccc13)O2 (configuration not stated),3.12,12.5,4.41,12.5,12.5,18.1,50,> 100,> 100,25,12.5
COc1ccc(-n2cc(C3C4=C(CC(C)(C)CC4=O)Oc4ccc5ccccc5c43)nn2)cc1 (configuration not stated),6.25,12.5,4.53,3.12,6.25,21.2,6.25,6.25,3.12,6.25,6.25
O=C(O)c1cn(C2CC2)c2cc(N3CCNCC3)c(F)cc2c1=O [CIPROFLOXACIN],–,≤ 6.25,–,≤ 6.25,≤ 6.25,–,≤ 6.25,–,–,≤ 6.25,≤ 6.25
CC[C@@H](CO)NCCN[C@@H](CC)CO [ETHAMBUTOL],7.64,–,–,–,–,–,–,–,–,–,–
OC(Cn1cncn1)(Cn1cncn1)c1ccc(F)cc1F [FLUCONAZOLE],–,–,–,–,–,–,–,≤ 3.12,≤ 3.12,–,–
NNC(=O)c1ccncc1 [ISONIAZID],0.72,–,–,–,–,–,–,–,–,–,–
NC(=O)c1cnccn1 [PYRAZINAMIDE],50.8,–,–,–,–,–,–,–,–,–,–
CO[C@H]1/C=C/O[C@@]2(C)Oc3c(C)c(O)c4c(O)c(c(/C=N/N5CCN(C)CC5)c(O)c4c3C2=O)NC(=O)/C(C)=C\C=C\[C@H](C)[C@H](O)[C@@H](C)[C@@H](O)[C@@H](C)[C@H](OC(C)=O)[C@@H]1C [RIFAMPIN],0.24,–,–,–,–,–,–,–,–,–,–
